Values after ≈ are worked out from the molar mass of the structure shown. Active and inactive are the calls of the source. The rule behind the calls is not given here.
Legend:
[1] = tested on: Mycobacterium tuberculosis H37Rv; experiment: Inhibition of MmpL3 in clinical isolates of drug sensitive Mycobacterium tuberculosis H37Rv after 7 to 14 days by alamar blue assay
[2] = tested on: Mycobacterium tuberculosis; experiment: Antimycobacterial activity against Mycobacterium tuberculosis H37Rv grown on serum isolated from 100 mg/kg, po treated BALB/c mouse for 30 to 120 mins assessed as reduction in bacterial growth followed by bacterial addition incubated for 7 days by alamar blue reagent based serum inhibition titration assay; assay type: functional, organism-based
Outline: (§1)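 Six-week-old female BALB/c mice (20 g) given one oral dose as suspension in 0.5% CMC in water; isoniazid 10 mg/kg as positive control, vehicle as negative. Serum collected at 30, 60 and 120 min, pooled from three mice per time point, 2-fold serially diluted. 10^4 CFU H37Rv added per well, 7 days at 37 °C. alamarBlue added for 16−18 h, fluorescence read at Ex544/Em590 and plotted against serum titration.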

[3] = tested on: Mycobacterium tuberculosis; experiment: Inhibition of MmpL3 in clinical isolates of drug sensitive Mycobacterium tuberculosis V4207 after 7 to 14 days by alamar blue assay
Vero = experiment: Cytotoxicity against african green monkey Vero cells; assay type: cell-based; settings: Chlorocebus sabaeus
[4] = Selectivity index, ratio of IC50 for african green monkey Vero cells to MIC for clinical isolates of Mycobacterium tuberculosis; assay type: toxicity; settings: read-out: Selectivity Index
[5] = Oral bioavailability in BALB/c mouse at 100 mg/kg administered for 30 to 120 mins followed by Mycobacterium tuberculosis H37Rv addition to compound treated serum incubated for 7 days by alamar blue reagent based serum inhibition titration assay; assay type: ADME, organism-based; settings: in vivo; outline: as §1
[6] = Oral bioavailability in BALB/c mouse at 100 mg/kg administered as single dose for 30 to 120 mins followed by Mycobacterium tuberculosis H37Rv addition to compound treated serum incubated for 7 days by alamar blue reagent based serum inhibition titration assay; assay type: ADME, organism-based; settings: in vivo; outline: as §1
[7] = tested on: Mycobacterium tuberculosis; experiment: Antimycobacterial activity against Mycobacterium tuberculosis H37Rv grown on serum of 100 mg/kg, po treated BALB/c mouse for 30 to 120 mins assessed as reduction in bacterial growth followed by bacterial addition incubated for 7 days by alamar blue reagent based serum inhibition titration assay; assay type: functional, organism-based; outline: as §1

| SMILES | MIC90 [1] | further results |
| --- | --- | --- |
| O=C(Nc1nc2ccc(OC(F)(F)F)cc2s1)C1CCCCCC1 | > 300000 nM |  |
| C[C@@H]1[C@H]2C[C@@H](C[C@H]1NC(=O)c1cc3c(Cl)cc(Cl)cc3[nH]1)C2(C)C | 21 nM (≈ 0.00767 µg/mL) | Activity [2]: Active; MIC [3]: 43 µM (≈ 15.7 µg/mL); IC50 (Vero): 43.8 µM; selectivity ratio [4]: 2080; Drug uptake [5]: Active |
| CC1(C)[C@H]2CC[C@@]1(C)[C@H](NC(=O)c1cc3c(Cl)cc(Cl)cc3[nH]1)C2 | 43 nM (≈ 0.0157 µg/mL) |  |
| Cc1cccc2[nH]c(C(=O)NC3CCCCCCC3)cc12 | 110 nM (≈ 0.0313 µg/mL) |  |
| O=C(NC1CCCCCCC1)c1cc2c(Cl)cc(Cl)cc2[nH]1 | 11 nM (≈ 0.00373 µg/mL) | Activity [2]: Active; MIC [3]: 11 µM (≈ 3.73 µg/mL); IC50 (Vero): 23.5 to 47 µM; selectivity ratio [4]: 2140 to 4270; Drug uptake [5]: Active |
| O=C(NC1Cc2ccccc2C1)c1cc2c(Cl)cc(Cl)cc2[nH]1 | 720 nM (≈ 0.249 µg/mL) |  |
| CCCCCCCCNC(=O)c1cc2c(Cl)cc(Cl)cc2[nH]1 | > 300000 nM |  |
| C[C@@H]1[C@H]2C[C@@H](C[C@H]1NC(=O)c1cc3ccc(Br)cc3[nH]1)C2(C)C | 10 nM (≈ 0.00375 µg/mL) |  |
| O=C(NC1Cc2ccccc2C1)c1cc2c(F)cc(F)cc2[nH]1 | 102000 nM (≈ 31.9 µg/mL) |  |
| O=C(NC12CC3CC(CC(C3)C1)C2)c1cc2c(Cl)cc(Cl)cc2[nH]1 | 11 nM (≈ 0.004 µg/mL) | Drug uptake [6]: Not Active; Activity [7]: inactive |
| Cc1ccc2[nH]c(C(=O)NC3CCCCCC3)cc2c1 | 7400 nM (≈ 2 µg/mL) |  |
| O=C(NC1CCC2(CCCCC2)CC1)c1cc2c(Cl)cc(Cl)cc2[nH]1 | 5 nM (≈ 0.0019 µg/mL) | Drug uptake [6]: Not Active; Activity [7]: inactive |
| C[C@@H]1[C@@H](NC(=O)c2cc3c(Cl)cc(Cl)cc3[nH]2)C[C@H]2C[C@@H]1C2(C)C | 86 nM (≈ 0.0314 µg/mL) |  |
| O=C(N[C@@H]1C[C@H]2CC[C@@H]1C2)c1cc2c(Cl)cc(Cl)cc2[nH]1 (relative stereo) | 390 nM (≈ 0.126 µg/mL) |  |
| Cc1cc(C)c2[nH]c(C(=O)NC3CCCCCC3)cc2c1 | 3500 nM (≈ 0.995 µg/mL) |  |
| COc1cc(OC)c2cc(C(=O)NC3CCCCCCC3)[nH]c2c1 | 190 nM (≈ 0.0628 µg/mL) |  |
| Cc1cccc2[nH]c(C(=O)NC3CCCCCC3)cc12 | 930 nM (≈ 0.251 µg/mL) |  |
| Nc1cccc2[nH]c(C(=O)NC3CCCCCCC3)cc12 | 20000 nM (≈ 5.71 µg/mL) |  |
| O=C(NC1CCCCCCC1)c1cc2ccc(Br)cc2[nH]1 | 90 nM (≈ 0.0314 µg/mL) |  |
| CC(C)=CCC/C(C)=C/CNC(=O)c1cc2c(Cl)cc(Cl)cc2[nH]1 | 11000 nM (≈ 4.02 µg/mL) |  |

Source: ChEMBL document CHEMBL4477209, “Indole-2-carboxamide-based MmpL3 Inhibitors Show Exceptional Antitubercular Activity in an Animal Model of Tuberculosis Infection” (J Med Chem, 2016)
